Measured values taken from ChEMBL document CHEMBL1155082, “Chemo-enzymatic synthesis of a series of 2,4-syn-functionalized (S)-glutamate analogues: new insight into the structure-activity relation of ionotropic glutamate receptor subtypes 5, 6, and 7” (J Med Chem, 2008).

Assays:
[1] = system: Escherichia coli; assay: Activity at Escherichia coli JM103 aspartate aminotransferase relative to alpha-ketoglutarate
Method in brief: (§1)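 E. coli AAT purified from overexpressing JM103 carrying pUC119-aspC. Run at 25 °C in 0.1 M potassium phosphate pH 7.6 with 40 mM Asp, 0.2 mM NADH, 0.1-10 mM ketoacid substrate, 0.05 UI AAT and 2 UI malic dehydrogenase coupling. Rates taken from linear OD decay at 340 nm. Kinetic parameters and standard errors from Hanes-Woolf plot by least squares.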

[2] = system: Escherichia coli; assay: Activity at Escherichia coli JM103 aspartate aminotransferase; method in brief: as §1
[3] = target: Glutamate receptor ionotropic, kainate 2 (Rattus norvegicus, UniProt P42260); assay: Displacement of [3H]SYM2081 from rat recombinant iGluR6
[4] = Displacement of [3H]AMPA from AMPA receptor in rat synaptosomes; format: subcellular, Brain
[5] = target: Glutamate NMDA receptor; assay: Displacement of [3H]CGP 39653 from NMDA receptor in rat synaptosomes; format: subcellular, Brain
[6] = Displacement of [3H]KA from KA receptor in rat synaptosomes; format: subcellular, Brain
[7] = target: Glutamate receptor ionotropic, kainate 1 (Rattus norvegicus, UniProt P22756); assay: Displacement of [3H]SYM2081 from rat recombinant iGluR5
[8] = target: T1, Glutamate receptor ionotropic, kainate 4 (Rattus norvegicus, UniProt Q01812); assay: Binding affinity to rat cloned KA1 receptor
T1 sequence (Q01812 whole entry): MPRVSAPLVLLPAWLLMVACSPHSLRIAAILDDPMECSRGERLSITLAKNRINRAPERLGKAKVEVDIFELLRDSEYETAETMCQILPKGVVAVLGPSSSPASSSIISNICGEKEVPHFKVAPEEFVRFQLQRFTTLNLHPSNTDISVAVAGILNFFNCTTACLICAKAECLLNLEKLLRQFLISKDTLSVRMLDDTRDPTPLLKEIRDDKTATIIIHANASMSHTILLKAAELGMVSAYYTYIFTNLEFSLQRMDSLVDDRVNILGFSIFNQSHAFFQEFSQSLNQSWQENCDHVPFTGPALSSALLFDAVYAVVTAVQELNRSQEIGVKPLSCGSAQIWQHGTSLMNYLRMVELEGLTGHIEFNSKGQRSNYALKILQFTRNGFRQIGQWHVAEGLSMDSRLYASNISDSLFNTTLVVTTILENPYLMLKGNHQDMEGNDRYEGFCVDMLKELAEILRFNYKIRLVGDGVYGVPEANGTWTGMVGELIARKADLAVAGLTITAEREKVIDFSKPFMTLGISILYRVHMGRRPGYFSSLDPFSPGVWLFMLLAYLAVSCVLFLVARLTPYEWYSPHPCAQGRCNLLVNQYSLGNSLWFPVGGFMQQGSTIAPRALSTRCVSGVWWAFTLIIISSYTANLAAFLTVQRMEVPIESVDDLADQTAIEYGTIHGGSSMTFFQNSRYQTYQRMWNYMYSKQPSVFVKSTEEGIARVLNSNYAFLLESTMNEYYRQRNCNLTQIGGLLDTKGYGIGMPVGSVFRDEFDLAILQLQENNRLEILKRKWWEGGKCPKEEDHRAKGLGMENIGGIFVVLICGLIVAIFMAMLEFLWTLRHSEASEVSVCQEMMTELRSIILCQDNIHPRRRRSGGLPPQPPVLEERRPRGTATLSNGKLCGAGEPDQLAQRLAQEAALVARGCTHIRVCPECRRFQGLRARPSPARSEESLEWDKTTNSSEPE

[9] = target: Metabotropic glutamate receptor 1 (Rattus norvegicus, UniProt P23385); assay: Activity at rat mGluR1 expressed in HEK293 cells assessed as calcium mobilization by FLIPR; format: functional, cell-based
Method in brief: (§2)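 Rat receptor cDNA transiently transfected into HEK293 (Lipofectamine Plus), seeded 24 h later, assayed next day. Cells loaded with 3 µM Fluo-4/0.01% pluronic in HEPES-buffered HBSS pH 7.4 with BSA and 2.5 mM probenecid, 1 h, 37 °C. Glutamate at EC80 or EC10 added with compound. FLIPR read over 3 min at room temperature. Maximum fluorescence change fitted by Hill equation.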

[10] = target: Metabotropic glutamate receptor 3 (Rattus norvegicus, UniProt P31422); assay: Displacement of [3H][…] from rat mGluR3 expressed in CHO cells by SPA; format: cell-based
Method in brief: (§3)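 Membranes from transiently transfected CHO cells harvested 48 h post-transfection, protein by Bradford, stored at -80 °C. SPA binding at 10 µg protein/well in 50 mM Tris-HCl pH 7.0 with 2 mM MgCl2, 2 nM [3H]LY341495 and WGA-SPA beads. Incubated 45 min on ice, then overnight at 4 °C. Nonspecific binding with 10 µM LY341495. Ki by Cheng-Prusoff.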

[11] = target: Metabotropic glutamate receptor 5 (Rattus norvegicus, UniProt P31424); assay: Activity at rat mGluR5 expressed in HEK293 cells assessed as calcium mobilization by FLIPR; format: functional, cell-based; method in brief: as §2
[12] = target: T2, Metabotropic glutamate receptor 2 (Rattus norvegicus, UniProt P31421); assay: Displacement of [3H][…] from rat mGluR2 expressed in CHO cells by SPA; format: cell-based; method in brief: as §3
[13] = target: T2, Metabotropic glutamate receptor 2; assay: Activity at rat mGluR2 expressed in CHO cells assessed as calcium mobilization by FLIPR; format: functional, cell-based
Method in brief: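 Rat mGluR2 cDNA co-transfected 8:2 with C. elegans GR Qi3 chimera cDNA into CHO cells (Lipofectamine Plus, 10 µg DNA/~7×10^6 cells). Fluo-4 loading for 1 h at 37 °C. Stimulation with EC80 or EC10 glutamate plus compound. FLIPR maximum fluorescence change over 3 min at room temperature, baseline-subtracted, fitted by Hill equation.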

[14] = target: Metabotropic glutamate receptor 4 (Homo sapiens, UniProt Q14833); assay: Activity at mGluR4 assessed as calcium mobilization by FLIPR; format: functional

Sequence of Metabotropic glutamate receptor 5 (P31424 whole entry): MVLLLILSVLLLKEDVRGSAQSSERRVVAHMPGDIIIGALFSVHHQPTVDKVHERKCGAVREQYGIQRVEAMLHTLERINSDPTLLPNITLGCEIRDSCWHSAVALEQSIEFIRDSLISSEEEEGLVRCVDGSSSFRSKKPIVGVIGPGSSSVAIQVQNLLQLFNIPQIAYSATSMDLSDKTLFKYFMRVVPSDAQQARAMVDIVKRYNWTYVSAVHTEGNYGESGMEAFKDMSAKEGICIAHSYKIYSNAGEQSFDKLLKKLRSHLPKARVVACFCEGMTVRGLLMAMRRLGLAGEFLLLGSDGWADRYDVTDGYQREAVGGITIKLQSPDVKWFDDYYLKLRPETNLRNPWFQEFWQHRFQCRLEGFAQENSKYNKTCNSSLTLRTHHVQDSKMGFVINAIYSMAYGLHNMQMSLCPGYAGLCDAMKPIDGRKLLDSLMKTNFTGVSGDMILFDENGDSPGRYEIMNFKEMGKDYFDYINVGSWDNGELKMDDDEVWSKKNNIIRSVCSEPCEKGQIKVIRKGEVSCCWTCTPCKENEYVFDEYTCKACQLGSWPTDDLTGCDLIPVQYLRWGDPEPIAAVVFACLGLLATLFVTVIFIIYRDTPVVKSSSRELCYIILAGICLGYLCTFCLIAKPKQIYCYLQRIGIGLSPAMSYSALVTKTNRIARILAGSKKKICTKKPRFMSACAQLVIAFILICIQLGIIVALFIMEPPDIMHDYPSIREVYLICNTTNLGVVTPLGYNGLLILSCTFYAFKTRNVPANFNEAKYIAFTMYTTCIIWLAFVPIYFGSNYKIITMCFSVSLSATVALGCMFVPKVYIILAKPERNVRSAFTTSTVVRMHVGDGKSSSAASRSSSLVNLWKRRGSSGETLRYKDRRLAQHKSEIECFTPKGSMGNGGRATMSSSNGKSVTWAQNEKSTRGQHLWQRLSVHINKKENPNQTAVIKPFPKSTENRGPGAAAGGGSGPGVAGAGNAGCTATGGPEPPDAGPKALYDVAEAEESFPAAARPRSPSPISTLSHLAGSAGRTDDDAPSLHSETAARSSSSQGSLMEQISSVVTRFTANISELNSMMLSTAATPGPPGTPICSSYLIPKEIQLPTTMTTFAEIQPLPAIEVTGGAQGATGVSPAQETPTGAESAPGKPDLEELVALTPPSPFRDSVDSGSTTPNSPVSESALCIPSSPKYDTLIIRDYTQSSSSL
Sequence of Glutamate receptor ionotropic, kainate 1 (P22756 whole entry): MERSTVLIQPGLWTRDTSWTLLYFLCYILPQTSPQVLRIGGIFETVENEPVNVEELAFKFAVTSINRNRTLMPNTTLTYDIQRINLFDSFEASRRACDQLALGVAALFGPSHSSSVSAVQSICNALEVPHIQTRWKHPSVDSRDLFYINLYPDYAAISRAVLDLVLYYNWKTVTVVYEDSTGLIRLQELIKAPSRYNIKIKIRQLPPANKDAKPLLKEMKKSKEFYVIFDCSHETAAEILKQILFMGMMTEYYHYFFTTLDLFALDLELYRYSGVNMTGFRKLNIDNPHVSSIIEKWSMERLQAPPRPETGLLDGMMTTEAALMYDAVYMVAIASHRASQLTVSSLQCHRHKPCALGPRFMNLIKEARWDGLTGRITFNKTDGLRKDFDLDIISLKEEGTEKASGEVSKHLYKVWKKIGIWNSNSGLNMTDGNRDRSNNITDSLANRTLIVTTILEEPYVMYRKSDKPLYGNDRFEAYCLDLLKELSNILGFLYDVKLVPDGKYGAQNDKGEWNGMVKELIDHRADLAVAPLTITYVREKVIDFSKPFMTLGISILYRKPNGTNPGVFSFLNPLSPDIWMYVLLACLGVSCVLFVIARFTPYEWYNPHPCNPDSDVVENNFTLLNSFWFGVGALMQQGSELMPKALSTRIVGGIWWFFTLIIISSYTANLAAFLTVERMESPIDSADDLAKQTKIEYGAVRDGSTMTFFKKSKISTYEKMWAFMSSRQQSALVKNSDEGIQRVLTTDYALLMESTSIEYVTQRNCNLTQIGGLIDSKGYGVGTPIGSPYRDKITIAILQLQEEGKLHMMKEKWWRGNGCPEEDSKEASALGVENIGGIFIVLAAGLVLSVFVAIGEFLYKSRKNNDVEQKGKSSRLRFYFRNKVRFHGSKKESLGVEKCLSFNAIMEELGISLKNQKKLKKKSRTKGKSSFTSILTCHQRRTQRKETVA
Sequence of Metabotropic glutamate receptor 3 (P31422 whole entry): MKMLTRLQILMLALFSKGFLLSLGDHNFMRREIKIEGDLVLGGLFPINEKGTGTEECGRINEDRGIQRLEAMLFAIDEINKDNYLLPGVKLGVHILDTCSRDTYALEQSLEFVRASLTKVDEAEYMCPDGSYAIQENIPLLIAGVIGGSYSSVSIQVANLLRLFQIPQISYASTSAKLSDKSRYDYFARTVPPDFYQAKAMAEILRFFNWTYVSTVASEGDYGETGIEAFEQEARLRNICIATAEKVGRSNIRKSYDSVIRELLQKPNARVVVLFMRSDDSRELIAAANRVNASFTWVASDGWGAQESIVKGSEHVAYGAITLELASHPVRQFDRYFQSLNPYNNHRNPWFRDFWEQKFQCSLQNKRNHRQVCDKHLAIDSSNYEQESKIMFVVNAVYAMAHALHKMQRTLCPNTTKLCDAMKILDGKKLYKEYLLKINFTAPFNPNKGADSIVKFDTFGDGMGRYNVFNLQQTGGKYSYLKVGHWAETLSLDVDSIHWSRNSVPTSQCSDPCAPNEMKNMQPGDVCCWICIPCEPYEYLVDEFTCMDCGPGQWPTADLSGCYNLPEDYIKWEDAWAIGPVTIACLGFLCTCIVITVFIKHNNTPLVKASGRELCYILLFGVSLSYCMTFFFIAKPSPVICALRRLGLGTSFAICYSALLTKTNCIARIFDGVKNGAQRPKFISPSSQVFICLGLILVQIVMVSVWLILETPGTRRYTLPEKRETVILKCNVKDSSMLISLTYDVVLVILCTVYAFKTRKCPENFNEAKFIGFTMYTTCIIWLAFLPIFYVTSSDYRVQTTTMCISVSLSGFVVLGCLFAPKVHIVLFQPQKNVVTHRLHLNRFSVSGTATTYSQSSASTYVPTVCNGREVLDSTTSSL
T2 sequence (P31421 whole entry): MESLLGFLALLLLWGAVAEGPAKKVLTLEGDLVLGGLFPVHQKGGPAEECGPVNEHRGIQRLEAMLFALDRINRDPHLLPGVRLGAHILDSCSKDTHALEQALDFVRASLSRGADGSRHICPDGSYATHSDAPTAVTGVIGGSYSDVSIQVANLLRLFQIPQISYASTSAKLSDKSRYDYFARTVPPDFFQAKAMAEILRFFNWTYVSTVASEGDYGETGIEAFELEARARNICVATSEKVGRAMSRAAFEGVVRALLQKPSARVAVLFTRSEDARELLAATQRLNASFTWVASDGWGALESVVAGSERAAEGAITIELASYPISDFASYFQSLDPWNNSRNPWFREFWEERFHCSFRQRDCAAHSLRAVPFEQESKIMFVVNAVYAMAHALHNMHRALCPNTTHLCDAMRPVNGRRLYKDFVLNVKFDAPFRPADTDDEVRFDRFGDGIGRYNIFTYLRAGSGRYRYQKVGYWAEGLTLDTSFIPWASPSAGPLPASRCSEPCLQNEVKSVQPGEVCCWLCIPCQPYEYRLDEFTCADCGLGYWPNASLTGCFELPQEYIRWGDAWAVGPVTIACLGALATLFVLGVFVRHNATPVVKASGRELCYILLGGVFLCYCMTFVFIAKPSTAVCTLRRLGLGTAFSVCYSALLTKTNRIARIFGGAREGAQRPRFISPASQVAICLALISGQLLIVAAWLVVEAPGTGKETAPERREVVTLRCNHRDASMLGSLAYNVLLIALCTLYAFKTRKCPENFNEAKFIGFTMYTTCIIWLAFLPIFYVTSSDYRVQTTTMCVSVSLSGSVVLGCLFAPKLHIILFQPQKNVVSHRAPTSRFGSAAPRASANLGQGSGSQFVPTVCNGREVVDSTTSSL
Sequence of Metabotropic glutamate receptor 1 (P23385 whole entry): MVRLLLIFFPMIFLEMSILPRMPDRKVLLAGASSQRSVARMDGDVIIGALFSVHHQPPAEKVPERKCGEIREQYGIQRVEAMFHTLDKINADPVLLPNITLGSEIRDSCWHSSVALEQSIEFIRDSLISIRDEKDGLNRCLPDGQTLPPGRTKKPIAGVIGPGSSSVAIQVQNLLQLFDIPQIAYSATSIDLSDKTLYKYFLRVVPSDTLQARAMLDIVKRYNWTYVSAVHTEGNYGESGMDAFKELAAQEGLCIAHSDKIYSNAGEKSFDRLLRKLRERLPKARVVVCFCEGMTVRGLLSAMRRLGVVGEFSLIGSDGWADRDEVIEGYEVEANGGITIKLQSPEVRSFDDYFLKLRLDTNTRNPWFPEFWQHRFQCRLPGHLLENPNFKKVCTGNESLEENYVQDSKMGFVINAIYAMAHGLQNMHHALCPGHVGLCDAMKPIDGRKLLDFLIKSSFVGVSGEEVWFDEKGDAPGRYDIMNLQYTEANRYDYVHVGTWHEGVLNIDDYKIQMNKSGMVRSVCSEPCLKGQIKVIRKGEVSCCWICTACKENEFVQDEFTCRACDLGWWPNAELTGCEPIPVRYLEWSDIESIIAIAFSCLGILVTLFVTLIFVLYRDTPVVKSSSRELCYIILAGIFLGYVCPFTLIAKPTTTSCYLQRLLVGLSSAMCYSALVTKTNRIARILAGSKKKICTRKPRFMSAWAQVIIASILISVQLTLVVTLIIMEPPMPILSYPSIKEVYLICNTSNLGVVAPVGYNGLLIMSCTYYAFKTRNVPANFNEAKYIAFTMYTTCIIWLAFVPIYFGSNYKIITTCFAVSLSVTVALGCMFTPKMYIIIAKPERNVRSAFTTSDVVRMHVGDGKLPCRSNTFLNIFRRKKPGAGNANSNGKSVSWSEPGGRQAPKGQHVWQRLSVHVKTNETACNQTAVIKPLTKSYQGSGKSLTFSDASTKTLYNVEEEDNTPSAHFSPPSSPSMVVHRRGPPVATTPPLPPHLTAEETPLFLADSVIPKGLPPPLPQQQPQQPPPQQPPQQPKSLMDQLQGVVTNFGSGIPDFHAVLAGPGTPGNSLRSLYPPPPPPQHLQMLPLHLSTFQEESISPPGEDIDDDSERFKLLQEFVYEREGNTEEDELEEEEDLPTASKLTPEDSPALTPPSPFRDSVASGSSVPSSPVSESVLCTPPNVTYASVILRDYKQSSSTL

## O=C(O)C(=O)CC(COCc1ccccc1)C(=O)O (racemic)
[1]
  kcat: 11%
[2]
  Km: 90 µM

## C[C@H](C[C@H](N)C(=O)O)C(=O)O [2S,4R-4-METHYLGLUTAMATE]
[3]; read-out: Ki
  Ki: 0.017 µM

## N[C@@H](C[C@@H](COCc1ccccc1)C(=O)O)C(=O)O
[4]
  IC50: > 100 µM
[5]
  Ki: 26 µM
[6]
  IC50: 12 µM
  pIC50: 4.93

## N[C@@H](C[C@@H](CCC(=O)O)C(=O)O)C(=O)O
[4]
  IC50: > 100 µM
[5]
  Ki: 52 µM
[6]
  IC50: > 100 µM

## O=C(O)CC(CC(=O)C(=O)O)C(=O)O (racemic)
[1]
  kcat: 1.1%
[2]
  Km: 30100 µM

## C/C(=C\C=C\[C@@H](C)C(=O)O)[C@H]1CN[C@H](C(=O)O)[C@H]1CC(=O)O [DOMORIC ACID]
[7]; read-out: Ki
  Ki: 0.00111 µM
[7]; read-out: pKi (converted)
  Ki: 0.00107 µM
[8]
  Ki: 0.04 µM
[3]; read-out: Ki
  Ki: 0.00604 µM
[3]; read-out: pKi (converted)
  Ki: 0.00575 µM

## O=C(O)C(=O)CC(CO)C(=O)O (racemic)
[1]
  kcat: 1.6%
[2]
  Km: 4700 µM

## N[C@@H](Cn1oc(=O)[nH]c1=O)C(=O)O [QUISQUALATE]
[7]; read-out: Ki
  Ki: 0.171 µM

## COC(=O)CCC(CC(=O)C(=O)O)C(=O)O (racemic)
[1]
  kcat: 33.6%
[2]
  Km: 610 µM

## N[C@@H](C[C@@H](CO)C(=O)O)C(=O)O
[4]
  IC50: 44 µM
  pIC50: 4.35
[5]
  Ki: 15 µM
[6]
  IC50: 0.24 µM
  pIC50: 6.62

## COC(=O)CC[C@H](C[C@H](N)C(=O)O)C(=O)O
[9]
  EC50: > 100 µM
[10]
  Ki: > 1000 µM
[7]; read-out: Ki
  Ki: 0.0428 µM
[7]; read-out: pKi (converted)
  Ki: 0.0417 µM
[4]
  IC50: 31 µM
  pIC50: 4.51
[5]
  Ki: > 100 µM
[11]
  EC50: > 100 µM
[12]
  Ki: > 1000 µM
[6]
  IC50: 7.9 µM
  pIC50: 5.1
[13]
  EC50: > 100 µM
[14]
  EC50: > 100 µM
[3]; read-out: Ki
  Ki: 6.67 µM
[3]; read-out: pKi (converted)
  Ki: 6.17 µM

## N[C@@H](C[C@@H](CCC(=O)NCc1ccccc1)C(=O)O)C(=O)O
[7]; read-out: Ki
  Ki: 0.138 µM
[4]
  IC50: > 100 µM
[5]
  Ki: 72 µM
[6]
  IC50: > 100 µM
[3]; read-out: Ki
  Ki: > 100 µM

## CNC(=O)CC[C@H](C[C@H](N)C(=O)O)C(=O)O
[9]
  EC50: > 100 µM
[10]
  Ki: > 1000 µM
[7]; read-out: Ki
  Ki: 0.00381 µM
[4]
  IC50: 32 µM
  pIC50: 4.51
[5]
  Ki: > 100 µM
[11]
  EC50: > 100 µM
[12]
  Ki: > 1000 µM
[6]
  IC50: 29 µM
  pIC50: 4.54
[13]
  EC50: > 100 µM
[14]
  EC50: > 100 µM
[3]; read-out: Ki
  Ki: 0.123 µM
[3]; read-out: pKi (converted)
  Ki: 0.12 µM

## NC(=O)CC[C@H](C[C@H](N)C(=O)O)C(=O)O
[9]
  EC50: > 100 µM
[10]
  Ki: > 1000 µM
[7]; read-out: Ki
  Ki: 0.00745 µM
[4]
  IC50: 25 µM
  pIC50: 4.6
[5]
  Ki: > 100 µM
[11]
  EC50: > 100 µM
[12]
  Ki: > 1000 µM
[6]
  IC50: 16 µM
  pIC50: 4.8
[13]
  EC50: > 100 µM
[14]
  EC50: > 100 µM
[3]; read-out: Ki
  Ki: 9.66 µM

## N[C@@H](C[C@@H](CC(=O)O)C(=O)O)C(=O)O
[4]
  IC50: > 100 µM
[5]
  Ki: > 100 µM
[6]
  IC50: 39 µM
  pIC50: 4.41

## C=C(C)[C@H]1CN[C@H](C(=O)O)[C@H]1CC(=O)O [KAINIC ACID]
[8]
  Ki: 0.0047 µM

## CCNC(=O)CC[C@H](C[C@H](N)C(=O)O)C(=O)O
[9]
  EC50: > 100 µM
[10]
  Ki: > 1000 µM
[7]; read-out: Ki
  Ki: 0.641 µM
[4]
  IC50: 74 µM
  pIC50: 4.13
[5]
  Ki: > 100 µM
[11]
  EC50: > 100 µM
[12]
  Ki: > 1000 µM
[6]
  IC50: 41 µM
  pIC50: 4.39
[13]
  EC50: > 100 µM
[14]
  EC50: > 100 µM
[3]; read-out: Ki
  Ki: 10.6 µM
[3]; read-out: pKi (converted)
  Ki: 10.2 µM

## COC(=O)CC(CC(=O)C(=O)O)C(=O)O (racemic)
[1]
  kcat: 41%
[2]
  Km: 1800 µM
